Legend:
CD4+ T-cells = experiment: T-cell proliferation assay; format: cell-based, mouse; details: 1-MT 0.75 mM
Outline: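 CD4+ responder T cells from C3H mouse spleens (10^5/well, anti-CD3/CD28 bead-stimulated) were co-cultured 3 days with 5 × 10^4 mitomycin C-treated (40 µg/ml, 30 min) MCEC. The MCEC were untransfected or transfected with test peptide carrying IDO or GFP plasmid, with or without 0.75 mM final 1-methyl-dl-tryptophan. [3H]thymidine (1 µCi/well) was added and incorporation was counted 16 h later.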

MCEC [1] = experiment: Inhibitor studies: uptake of F complexes; format: cell-based; details: Mus musculus, read-out: reduction (inhibition) of uptake of F complexes
Outline: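 Mouse corneal endothelial cells (MCEC; DMEM, 10% FBS, full serum) were seeded at 2.2 × 10^5/well one day before. Complexes of test peptide with Cy5-labelled luciferase plasmid were formed in 10 mM phosphate buffer pH 7.0, added with inhibitor at non-toxic working levels, and incubated 3 h at 37°C. Cells were washed, trypsinised and read by flow cytometry (mean fluorescence, 10 000 gated cells), relative to vehicle (DMSO or water) = 100%.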

MCEC [2] = experiment: Inhibitor studies: luciferase gene expression mediated by F complexes; format: cell-based, mouse

`Cn1cc(CC(N)C(=O)O)c2ccccc21` (racemic) [1-MT, 1-methyl-DL-tryptophan] was tested, and the “effect on the inhibition of T-cell proliferation by IDO-transfected MCEC” value (CD4+ T-cells) was “reversed”.

In the case of `CCN(c1nc(N)c(C(=O)NC(=N)N)nc1Cl)C(C)C` [EIPA, 5-(N-ethyl-N-isopropyl)amiloride], the inhibition at 25 µg/mL (MCEC [1]) is reported as 32.9%.

With `CCCCC[C@@H](O)[C@H]1C(=O)O[C@H](C)[C@@H](O)/C=C/C=C/C=C/C=C/C=C(\C)[C@@H](O)C[C@H](O)C[C@H](O)C[C@H](O)C[C@H](O)C[C@H](O)C[C@@H]1O` [Filipin, filipin III] the inhibition at 1 µg/mL (MCEC [1]) was 48.6%.

In the case of `C=C1[C@@H](C)[C@H]2[C@H](Cc3ccccc3)NC(=O)[C@]23[C@H](OC(C)=O)/C=C/[C@@](C)(O)C(=O)[C@@H](C)C/C=C/[C@H]3[C@@H]1O` [cytochalasin, cytochalasin D], the inhibition at 5 µg/mL (MCEC [1]) is reported as 58.5%.

With `O=C(N/N=C/c1ccc(O)c(O)c1)c1cc2ccccc2cc1O` [dynasore] the “toxicity during the longer incubation period used for gene expression assays” value (MCEC [2]; dynasore 6.8 µg/ml, MCEC) was “pronounced toxicity” and the inhibition at 6.8 µg/mL (MCEC [1]) was 64.7%.

`COC(=O)Nc1nc2ccc(C(=O)c3cccs3)cc2[nH]1` [nocodazole] was tested, and the “increase of gene expression mediated by F complexes” value (MCEC [2]; nocodazole 4.5 µg/ml, N/P 20, luciferase 72 h later, relative to vehicle control) was 2.35 times and the inhibition at 4.5 µg/mL (MCEC [1]) was 58.2%.
